What was measured:
Cholinesterase = Cholinesterase (Homo sapiens, UniProt P06276); test: Inhibition of BChE (unknown origin) using BCh iodide as substrate preincubated for 15 mins prior to substrate addition measured after 10 mins by Ellman's method
[1] = Inhibition of yeast alpha-glucosidase type 3 using p-nitrophenyl-alpha-D-glucopyranoside as substrate preincubated with substrate for 5 mins prior to enzyme challenge for 30 mins by absorbance analysis; parameters: species or system Saccharomyces cerevisiae
Method in brief: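 Yeast enzyme at 0.1 units/ml in pH 6.8 potassium phosphate/MgCl2 buffer; substrate stock 6 mmol/L. Compound (sample solution 0.6 mg/ml in DMSO) mixed with buffer, water and substrate, held 5 min at 37 °C, then enzyme added; reaction 30 min at 37 °C, stopped with 0.4 mol/L glycine buffer pH 10; p-nitrophenol read at 410 nm. Deoxynojirimycin as reference inhibitor.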

Chain of Cholinesterase (P06276 whole entry): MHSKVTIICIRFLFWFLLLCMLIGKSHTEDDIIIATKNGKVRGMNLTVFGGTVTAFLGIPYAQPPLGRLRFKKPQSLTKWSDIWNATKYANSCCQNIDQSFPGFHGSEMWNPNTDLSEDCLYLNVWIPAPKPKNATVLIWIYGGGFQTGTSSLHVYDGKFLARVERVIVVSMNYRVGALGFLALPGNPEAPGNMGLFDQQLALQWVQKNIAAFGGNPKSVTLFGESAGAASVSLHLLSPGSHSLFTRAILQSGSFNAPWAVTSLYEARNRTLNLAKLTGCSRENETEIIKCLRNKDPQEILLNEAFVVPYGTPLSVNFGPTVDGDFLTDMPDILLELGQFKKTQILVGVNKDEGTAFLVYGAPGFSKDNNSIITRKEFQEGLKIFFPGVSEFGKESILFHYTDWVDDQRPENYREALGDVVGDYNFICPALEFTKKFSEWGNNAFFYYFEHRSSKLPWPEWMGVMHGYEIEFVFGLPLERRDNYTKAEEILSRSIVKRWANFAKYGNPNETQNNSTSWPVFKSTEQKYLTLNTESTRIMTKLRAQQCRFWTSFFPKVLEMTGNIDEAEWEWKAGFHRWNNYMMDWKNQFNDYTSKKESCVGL

Row | SMILES | IC50 (Cholinesterase) [µM] | IC50 [1] [µM]
1 | COc1ccccc1/C=C/C(=O)c1ccccc1 | 27 | 
2 | O=C(/C=C/c1ccc([N+](=O)[O-])cc1)c1ccccc1 | 32 | 3850
3 | O=[N+]([O-])c1ccc(-n2cc(-c3ccccc3)nn2)cc1 | 250 | 235
4 | O=C(/C=C/c1ccccc1O)c1ccccc1 | 105 | 
5 | O=C(/C=C/c1ccccc1O)c1ccccc1O | 13 | 49.4
6 | Nc1ccc(C(=O)/C=C/c2ccccc2Br)cc1 | 26 | 
7 | c1ccc(C2=Nc3ccccc3SC(c3ccccc3)C2)cc1 (stereo unspecified) |  | 33
8 | Oc1ccccc1C1=Nc2ccccc2SC(c2ccccc2)C1 (stereo unspecified) | 62 | 12.8
9 | Oc1ccccc1C1=Nc2ccccc2SC(c2ccc(Cl)cc2)C1 (stereo unspecified) |  | 18
10 | Oc1ccccc1C1=Nc2ccccc2SC(c2ccc(F)cc2)C1 (stereo unspecified) | 14 | 12
11 | COc1ccc(C2CC(c3ccccc3O)=Nc3ccccc3S2)cc1 (stereo unspecified) |  | 11.9
12 | Cc1ccc(C2CC(c3ccccc3O)=Nc3ccccc3S2)cc1 (stereo unspecified) | 14 | 12
13 | O=C(/C=C/c1ccc2c(c1)OCO2)c1ccccc1 |  | 1870
14 | O=C(/C=C/c1ccc2c(c1)OCO2)c1ccccc1O |  | 151
15 | COc1cccc(/C=C/C(=O)c2ccccc2)c1 | 32 | 151
16 | CCCCCCCCCCCCCCCCn1cc(C2(O)CCCCC2)nn1 | 500 | 1190
17 | OC1(c2cn(-c3ccccc3Cl)nn2)CCCCC1 | 430 | 370
18 | O=[N+]([O-])c1cccc(-n2cc(C3(O)CCCCC3)nn2)c1 | 585 | 862
19 | Clc1ccccc1-n1cc(-c2ccccc2)nn1 | 41.3 | 57.2
20 | Brc1ccc(-n2cc(-c3ccccc3)nn2)cc1 | 375 | 409
21 | O=[N+]([O-])c1cccc(-n2cc(-c3ccccc3)nn2)c1 | 499 | 520
22 | N#Cc1cc([N+](=O)[O-])ccc1-n1cc(C2(O)CCCCC2)nn1 | 42.4 | 49.7
23 | O=C(On1cc(C2(O)CCCCC2)nn1)c1ccccc1 | 248 | 1090
24 | CCCCCCCCc1ccc(-n2cc(C3(O)CCCCC3)nn2)cc1 | 43.6 | 658
25 | OC1(c2cn(-c3ccc(Cl)cc3)nn2)CCCCC1 | 294 | 1390
26 | COC(=O)Cc1ccc(-n2cc(C3(O)CCCCC3)nn2)cc1 | 568 | 812
27 | O=[N+]([O-])c1ccc(-n2cc(C3(O)CCCCC3)nn2)cc1 | 409 | 320

Row | SMILES | IC50 (Cholinesterase) [µM] | IC50 [1] [µM]
28 | Cc1ccc(-n2cc(C3(O)CCCCC3)nn2)c(Cl)c1 | 65.5 | 366
29 | CC(=O)c1cccc(-n2cc(C3(O)CCCCC3)nn2)c1 | 452 | 320
30 | OC1(c2cn(-c3cccc(Cl)c3)nn2)CCCCC1 | 512 | 1390
31 | OC1(c2cn(-c3ccc(Br)cc3)nn2)CCCCC1 | 298 | 325
32 | COc1cccc(-n2cc(C3(O)CCCCC3)nn2)c1 | 83.3 | 245
33 | CC(=O)c1cccc(-n2cc(-c3ccccc3)nn2)c1 | 451 | 265
34 | CC(=O)c1ccccc1-n1cc(-c2ccccc2)nn1 | 295 | 313
35 | O=[N+]([O-])c1ccccc1-n1cc(C2(O)CCCCC2)nn1 | 333 | 1710
36 | COC(=O)Cn1cc(C2(O)CCCCC2)nn1 | 362 | 255
37 | OC1(c2cn(-c3ccncc3)nn2)CCCCC1 | 385 | 520
38 | Clc1ccc(-n2cc(-c3ccccc3)nn2)cc1 | 555 | 378
39 | CCCCCCCCCCCCCCCCn1cc(-c2ccccc2)nn1 | 454 | 370
40 | CC(=O)c1ccc(-n2cc(C3(O)CCCCC3)nn2)cc1 | 450 | 1560
41 | O=[N+]([O-])c1ccccc1-n1cc(-c2ccccc2)nn1 |  | 6760
42 | Oc1ccc(C2=Nc3ccccc3SC(c3cccs3)C2)cc1 (stereo unspecified) | 3.97 | 
43 | Oc1ccc(C2=Nc3ccccc3SC(c3cccc(O)c3)C2)cc1 (stereo unspecified) | 4.7 | 
44 | c1ccc(C2=Nc3ccccc3SC(c3cccs3)C2)cc1 (stereo unspecified) | 9.1 | 
45 | Cc1ccc(C2CC(c3cccc(O)c3)=Nc3ccccc3S2)c(C)c1 (stereo unspecified) | 19.7 | 
46 | O=[N+]([O-])c1ccc(C2CC(c3ccccc3O)=Nc3ccccc3S2)cc1 (stereo unspecified) | 57 | 
47 | CCSc1ccccc1-c1cnc(-c2ccsc2)[nH]1 | 0.1 | 
48 | COc1ccc(C(=O)/C=C/c2ccc(N)cc2)cc1 |  | 20.2
49 | COc1cccc(/C=C/C(=O)c2ccc(N)cc2)c1 |  | 93
50 | COc1cccc(/C=C/C(=O)c2ccccc2O)c1 |  | 130
51 | O=C(/C=C/c1ccccc1)c1ccccc1O [2'-HYDROXYCHALCONE] | 84 | 15
52 | COc1ccc(/C=C/C(=O)c2ccccc2)cc1 [4-METHOXY CHALCONE] | 42 | 
53 | O=C(/C=C/c1ccccc1)c1ccccc1 [CHALCONE] | 87 | 

Reference: ChEMBL document CHEMBL3259684, “Dual inhibition of the α-glucosidase and butyrylcholinesterase studied by molecular field topology analysis” (Eur J Med Chem, 2014)
